Measured values collected from several papers.
Compare with care: the assays were run in different laboratories.
Target: Dual specificity mitogen-activated protein kinase kinase 2 (MAP2K2, Homo sapiens, UniProt P36507)

| SMILES | observed | action | technique | tested at | quantity | value |
| --- | --- | --- | --- | --- | --- | --- |
| N#Cc1ccc(NC(=O)Nc2ccccc2)cc1 | cell-free assay |  | competition with immobilised ligand | 25 µM | remaining binding | 64% |
| CCCCC(=O)Nc1ccc(-c2ccc3ncn(CCC)c(=O)c3c2)cn1 | binding |  | competition with immobilised ligand | 0.5 µM | remaining binding | 68% |
| COc1ccc2oc(-c3ccc4nc(N)oc4c3)c/c(=N\c3ccccc3NC(=O)CCN)c2c1 | binding |  |  | 1 µM | remaining binding | 106% |
| Cc1cc(O)c(-c2ccc([C@@H](C)CN(C)C)cc2)c2c1[nH]c(=O)c1sccc12 | enzyme activity | inhibitor |  | 0.1 µM | inhibition | 24.2% |
| C#Cc1cc(-c2cc(Nc3nc(N[C@@H](C)c4ccc(F)cn4)ncc3Cl)n[nH]2)ccc1C=O | enzyme activity | inhibitor |  | 0.2 µM | inhibition | 20.9% |
| CC(C)S(=O)(=O)c1ccc2nccc(Nc3ccc4sc(C5CCCC5)nc4c3)c2c1 | enzyme activity | inhibitor |  | 1 µM | activity vs control | 98% |
| CO[C@@H]1[C@H](N(C)C(=O)c2ccccc2)C[C@H]2O[C@]1(C)n1c3ccccc3c3c4c(c5c6ccccc6n2c5c31)C(=O)NC4 | enzyme activity | inhibitor |  | 1 µM | inhibition | 20% |
| CN1CCN(C(=O)c2ccc(NC(=O)Nc3ccc(N(C)c4ccnc(Nc5ccc(CS(C)(=O)=O)cc5)n4)cc3)cc2)CC1 | binding |  | competition with immobilised ligand | 1 µM | remaining binding | 40% |
| C=CC(=O)N1CCC([C@@H]2CCNc3c(C(N)=O)c(-c4ccc(Oc5ccccc5)cc4)nn32)CC1 | enzyme activity | inhibitor |  | 1 µM | inhibition | 99% |
| COc1ccc2[nH]c3c4[nH]c5ccc(OC)cc5c4c4c(c3c2c1)C(=O)NC4=O | binding |  | competition with immobilised ligand | 1 µM | remaining binding | 59% |
